Assay outcomes from PubChem.
This is a sample that favours compounds with a hit; in the whole collection about 2% have one here.
HSV augment: increases HSV replication in cells. HSV replication augmentation in cells, fold increase. maximum fold increase. 220,000 compounds, 0.005% hits. AID 1956; in the data active means maximum fold increase above about 1.5; inconclusive means no clear call, values can overlap the other calls; tested in PC3 cells
Furin inh: human furin inhibition. P09958. purified furin, fluorogenic substrate cleavage. inhibition, % at 20 µM or 30 µM. 220,000 compounds, 0.061% hits; in the data active means inhibition above about 25%
Target sequence (P09958 108-714 limits assumed): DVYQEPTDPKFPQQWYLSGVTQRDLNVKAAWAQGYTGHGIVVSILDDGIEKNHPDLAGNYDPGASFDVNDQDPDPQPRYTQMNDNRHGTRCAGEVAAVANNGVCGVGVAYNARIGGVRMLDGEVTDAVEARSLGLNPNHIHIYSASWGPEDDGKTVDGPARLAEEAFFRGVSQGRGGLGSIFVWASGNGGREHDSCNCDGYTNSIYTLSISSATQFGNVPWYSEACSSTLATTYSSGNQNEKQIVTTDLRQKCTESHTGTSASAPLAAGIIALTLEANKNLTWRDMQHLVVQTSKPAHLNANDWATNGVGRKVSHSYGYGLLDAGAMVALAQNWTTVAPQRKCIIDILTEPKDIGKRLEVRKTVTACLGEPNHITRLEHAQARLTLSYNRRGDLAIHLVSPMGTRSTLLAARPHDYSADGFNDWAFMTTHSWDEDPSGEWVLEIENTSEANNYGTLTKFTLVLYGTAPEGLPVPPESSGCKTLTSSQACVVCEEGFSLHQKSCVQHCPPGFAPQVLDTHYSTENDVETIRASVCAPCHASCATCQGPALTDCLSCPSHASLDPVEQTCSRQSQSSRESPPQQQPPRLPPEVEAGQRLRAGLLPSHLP
Autophagy HCS: alters autophagy in cells; 190,000 compounds, 0.98% hits; MEF GFP-LC3 puncta imaging; test concentration mostly 10 µM; calls only at 10 µM (by protocol); AID 463193;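 active means percentage of spot-positive cells more than 3 SD above its plate mean, without a fluorescence outlier flag or 80% toxicity; inconclusive means no clear call, values can overlap the other calls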;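 further: spot-positive cell cutoff set from DMSO-treated cells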
Insulin prom inh: TRM-6 insulin promoter activity inhibition; TRM-6 cells (human fetal islet line), insulin promoter-eGFP reporter, imaging; reporter expression induced with tamoxifen; inhibition, % at 2 µM; 130,000 compounds, 0.9% hits;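 active means inhibition above the mean plus 3 SD, with well images judged a real hit on visual review, cut at about 60% in these data, passing the limit was not always enough; inconclusive means inhibition over the cutoff but images rejected on review; inactive means inhibition not above the cutoff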
Dynein transport: blocks dynein driven cargo transport along microtubules; 3617.4 mouse cells, GR-EGFP nuclear translocation imaging; test concentration mostly 20 µM; stimulated with dexamethasone, 1 µM; stronger effect = lower value; z-score, hits read low; 220,000 compounds, 0.47% hits;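 active means plate z-score of nuclear minus cytoplasmic receptor signal below a set negative limit, without overly bright fluorescence or cell loss, cut at about -3.5 in these data, passing the limit was not always enough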;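 further: z-score of nuclear minus cytoplasmic ring GR-EGFP intensity difference per well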
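Also added – dexamethasone, 1.0 µM final · Buffer or medium – tet-free, stripped-serum medium · Schedule – induction 48 h, compound 1 h, agonist 30 min · Detection – formaldehyde fixation, Hoechst nuclear stain, 10x automated fluorescence imaging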
Insulin prom up: MIN6 insulin promoter up-regulation; AID 1625; z-score at 5 µM; 190,000 compounds, 0.3% hits; MIN6 insulin promoter-GFP reporter, high-content imaging; stronger effect = higher value;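 active means z-score above 3 at 5 µM with at least 500 cells counted in the well; inconclusive means wells under 500 cells, flagged as cytotoxic or low count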
* hit, by the source's call; i = inactive; ? = inconclusive; . = no result shown; + = active, no number.

SMILES	HSV augment	Furin inh	Autophagy HCS	Insulin prom inh	Dynein transport	Insulin prom up
Cn1nc(C(=O)Nc2ccc3c(c2)OCCO3)cc1C(=O)O	i	-21	i	.	0.18	0.37
CCCCn1c(SCC(=O)Nc2cc(C(F)(F)F)ccc2Cl)nnc1C(CC)N(C)C (stereo not given)	i	-2	+	-57	-0.024	-0.42
COc1ccc(C2c3[nH]c4ccccc4c3CCN2Cc2cccn2-c2ncccn2)cc1C (stereo not given)	i	-13	+	.	-0.18	.
Cc1ccc(-c2nc(=S)c3c(n2Cc2cccnc2)CC(C)(C)OC3)cc1	i	1	.	.	-0.17	-0.14
O=[N+]([O-])c1ccc(Sc2ccccn2)nc1	i	-6	.	.	-0.92	0.48
CC(C)Cc1nc(C(N)=O)c2[nH]c(=O)n(-c3ccc(F)cc3)c2n1	.	-26	i	.	0.38	0.26
CC(=O)c1sc2nc(C)cc(C)c2c1N	i	-13	i	77*	-0.48	0.33
CCc1c(C(=O)NC2CCCCC2)[nH]c(C)c1C(C)=O	i	-19	i	.	-0.74	3.9*
CC(C)CC1NC(=O)N(CC(=O)NC2CCCc3ccccc32)C1=O (stereo not given)	i	-16	i	.	0.46	0.12
O=C(NC1CCCC1)c1ccc2nc[nH]c2c1	i	-26	i	-3	-0.61	-0.22
O=C(NCc1ccc2c(c1)OCO2)c1ccc(CN2CCOCC2)cc1	i	-13	i	89*	1.9	0.6
Clc1ccc(C[n+]2csc3ccccc32)cc1	i	-8	+	0	1.9	-0.3
CCn1nc(C)c(CNC(=O)CC2C(=O)NCCN2CC(C)(C)C)c1C (stereo not given)	i	-10	i	26	-0.81	.
C=CSc1sc(Cl)c(N2CCOCC2)c1[N+](=O)[O-]	i	-13	i	17	-3	-0.16
O=C1/C(=C/c2ccccn2)COc2ccccc21	i	-17	i	29	-1.4	0.76
CCOc1ccc(-c2c(C#N)c(N)nc3sc(C(=O)c4ccccc4)c(N)c23)cc1	i	-7	.	.	0.78	9.1*
CCC1=C(OC(=O)N(CC)CC)N2C(=O)OC(=NCc3ccccc3)[C@]2(C)[C@H]2C1=CC[C@H]1C(=O)N(c3ccccc3)C(=O)[C@H]12	i	-32	.	.	-0.87	0.17
COc1cccc(-c2csc(N3CCN(C(=S)Nc4ccccc4C)CC3)n2)c1	i	-16	i	-12	0.12	.
CC1=CC(C)(C)N(S(=O)(=O)c2ccc(F)cc2)c2ccccc21	i	-17	i	6	-0.87	0.02
COc1ccc(C2CC(=O)C3=C(C2)NC(C)=C(C#N)C3c2ccc(N(C)C)cc2)cc1 (stereo not given)	i	-21	+	.	-0.64	.
Cc1cccc2sc(NNC(=O)c3ccc(S(=O)(=O)N4CCCC(C)C4)cc3)nc12 (stereo not given)	.	-10	i	65*	0.79	-2.7
Cc1ccc2c(c1)N=C(c1ccccc1)CC(C(Cl)Cl)=N2	i	-9	.	.	0.073	-0.12
N=c1n(CCN2CCCC2)c2ccccc2n1CC(O)c1ccc(Cl)c(Cl)c1 (stereo not given)	i	-20	+	.	4	-1.8
CC1CCN(Cc2c(O)ccc3c(=O)c(-c4nc5ccccc5s4)c(N)oc23)CC1	i	-33	+	-12	0.57	-0.42
CNC(=S)N(Cc1ccc(Cl)cc1)Cc1cccs1	i	-17	.	.	0.61	-0.11
SMILES	HSV augment	Furin inh	Autophagy HCS	Insulin prom inh	Dynein transport	Insulin prom up
c1ccc(COc2ccccc2CNc2nn[nH]n2)cc1	i	-30	i	.	-1.3	-0.03
Cc1cc(C)cc(NC(=S)N(Cc2ccc(Cl)cc2)Cc2ccc(C(=O)O)cc2)c1	i	-12	i	.	0.15	-0.35
CNC(=O)CCN(Cc1ccco1)S(=O)(=O)c1ccc(OC)c(OC)c1	i	-2	.	.	1.5	-0.6
CCN1/C(=C\c2ccc3cc(C)ccc3[n+]2CC)Sc2cc(C)c(C)cc21	.	3	+	-413	-1.2	?
O=C(NCc1ccccn1)C(=O)Nc1nc(C23CC4CC(CC(C4)C2)C3)cs1	i	-13	i	.	-0.71	-1.5
COc1ccc(OC)c(-c2csc(NC(=O)Cc3cccs3)n2)c1	i	-21	i	33	-0.71	-1.2
CC(C)c1ccc(OCC(=O)NCCO)cc1	i	-18	i	33	-1	0.3
N#C/C(=C\c1cn[nH]c1-c1ccccc1)C(=O)NC1CCCCCC1	i	-12	i	-10	0.046	.
CCCNC(=O)CN(c1cccc(F)c1)S(C)(=O)=O	i	-3	i	33	2.7	0.18
Cc1c(C)c2ccc(OCC(=O)N3CCOCC3)c(C)c2oc1=O	i	-29	i	-15	-0.74	-0.64
CCCn1c(SCC(=O)c2c[nH]c3ccccc23)nnc1-c1ccncc1	i	-13	i	9	-1.4	0.6
Nc1ccc2c(c1)CC(=O)c1ccccc1S2	i	-15	i	77*	-1.2	?
Cc1nn(C)c(C(=O)NN)c1Cl	i	-21	i	19	-0.023	0.19
O=C(CC1SC(N2CCOCC2)=NC1=O)Nc1cc([N+](=O)[O-])ccc1Cl (stereo not given)	i	-28	i	.	-0.5	0.72
CCOC(=O)c1sc2nc(-c3cccnc3)ccc2c1N	i	-22	i	71*	2.9	-0.21
COc1ccccc1CNC(=O)/C=C/c1ccc(S(=O)(=O)N2CCOCC2)cc1	i	-24	i	.	-1.2	0.4
O=c1c(/C=N/OCc2ccc(Cl)cc2Cl)c[nH]n1-c1cccc(Cl)n1	i	-26	i	.	-0.45	0.61
C=C(C)CSc1nc2nc(C)c(Br)cc2[nH]1	i	-9	i	79*	-0.6	0.29
Cc1cc(-c2cc(N)n(-c3ccccc3)n2)c(C)n1C1CCCC1	i	3	+	.	3.3	-1.4
CCC1CCCCN1Cc1nc(Cc2ccccc2Cl)no1 (stereo not given)	i	-21	.	.	0.38	-0.08
CCOCCOC(=O)c1[nH]c2c(c1C)C(=O)CC(c1cccs1)C2 (stereo not given)	i	-12	+	.	0.55	.
Cc1ccc(-c2[nH]ncc2/C=N/n2c(COc3ccccc3)nc3ccccc3c2=O)cc1	i	5	+	.	0.98	-0.73
